Experimental data reported in ChEMBL document CHEMBL5370689, “Development of Allosteric NIK Ligands from Fragment-Based NMR Screening” (ACS Med Chem Lett, 2023).
The source made the active and inactive calls.

Columns and labels:
[1] = molecular target: T1, Mitogen-activated protein kinase kinase kinase 14 (Homo sapiens, UniProt Q99558); test: Binding affinity to biotinylated N-terminal 6His-tagged/TEV cleavage site-fused human NIK by SPR analysis
Method in brief: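 Biotinylated NIK was probed by SPR with no nucleotide added, in dose–response format. Responses were plotted as a binding curve to give Kd, reported as mean ± SEM of two determinations.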
Target sequence in this assay (Q99558 whole entry, the tested form may be a part): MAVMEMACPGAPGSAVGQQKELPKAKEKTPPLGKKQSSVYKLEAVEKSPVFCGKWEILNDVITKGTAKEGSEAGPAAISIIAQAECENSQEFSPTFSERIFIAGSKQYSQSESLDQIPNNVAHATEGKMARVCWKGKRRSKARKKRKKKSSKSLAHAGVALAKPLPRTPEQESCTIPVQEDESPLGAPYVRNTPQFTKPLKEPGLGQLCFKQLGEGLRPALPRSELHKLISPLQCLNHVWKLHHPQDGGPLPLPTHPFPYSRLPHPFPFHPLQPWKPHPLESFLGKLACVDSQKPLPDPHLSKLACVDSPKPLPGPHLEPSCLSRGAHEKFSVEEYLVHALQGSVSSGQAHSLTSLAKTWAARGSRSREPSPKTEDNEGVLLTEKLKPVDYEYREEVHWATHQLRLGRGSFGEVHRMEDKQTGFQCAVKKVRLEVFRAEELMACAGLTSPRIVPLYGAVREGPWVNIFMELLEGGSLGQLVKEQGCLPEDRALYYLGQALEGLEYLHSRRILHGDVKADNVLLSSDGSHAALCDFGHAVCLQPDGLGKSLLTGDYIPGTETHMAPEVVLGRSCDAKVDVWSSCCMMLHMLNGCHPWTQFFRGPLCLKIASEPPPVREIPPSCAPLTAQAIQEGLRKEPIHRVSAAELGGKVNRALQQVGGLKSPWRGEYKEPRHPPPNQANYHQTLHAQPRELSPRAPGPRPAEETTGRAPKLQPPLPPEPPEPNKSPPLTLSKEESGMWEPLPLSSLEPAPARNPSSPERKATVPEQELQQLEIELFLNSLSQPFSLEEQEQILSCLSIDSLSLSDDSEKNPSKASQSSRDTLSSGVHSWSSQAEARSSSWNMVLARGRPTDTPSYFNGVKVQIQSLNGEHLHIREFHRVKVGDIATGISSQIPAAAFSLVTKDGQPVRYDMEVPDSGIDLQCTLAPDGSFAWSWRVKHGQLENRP

[2] = molecular target: T1, Mitogen-activated protein kinase kinase kinase 14; test: Binding affinity to biotinylated N-terminal 6His-tagged/TEV cleavage site-fused human NIK in presence of AMP-PNP by SPR analysis
Method in brief: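 Dose–response SPR used biotinylated NIK in the presence of saturating AMP-PNP. Kd came from the fitted binding curve, reported as mean ± SEM of two determinations.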
Target sequence in this assay (Q99558 whole entry, the tested form may be a part): as above

[3] = Aqueous solubility of the compound in K2HPO4 in D2O with 5% DMSO-d6 at pH 7.4 by qNMR spectra analysis; type: physicochemical; conditions: K2HPO4 buffer in D2O with 5% DMSO-d6, pH 7.4
[4] = Redox activity of the compound in HEPES/NaCl at pH 7.5 measured after 60 mins in presence of DTT by resazurin reagent based assay; type: physicochemical; conditions: pH 7.5, 1 h
Method in brief: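 A plate-based redox assay screened for redox activity as a source of false positives. NSC 663284, a known redox-active molecule, served as the positive control.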

[5] = Aggregation property of the compound in sodium phosphate buffer at pH 7.4 by 1H-NMR spectra analysis; type: physicochemical
[6] = molecular target: T1, Mitogen-activated protein kinase kinase kinase 14; test: Binding affinity to N-terminal 6His-tagged/TEV cleavage site-fused human NIK assessed as attenuation of spectral signal at 100 uM by 1H-CPMG-NMR analysis relative to control
Target sequence in this assay (Q99558 whole entry, looked up, the tested form may be a part): as the sequence (Q99558 whole entry, the tested form may be a part) above

[7] = molecular target: T1, Mitogen-activated protein kinase kinase kinase 14; test: Binding affinity to N-terminal 6His-tagged/TEV cleavage site-fused human NIK assessed as attenuation of spectral signal at 100 uM in presence of AMP-PNP by 1H-CPMG-NMR analysis relative to control
Target sequence in this assay (Q99558 whole entry, looked up, the tested form may be a part): as the sequence (Q99558 whole entry, the tested form may be a part) above

[8] = molecular target: T1, Mitogen-activated protein kinase kinase kinase 14; test: Binding affinity to biotinylated N-terminal 6His-tagged/TEV cleavage site-fused human NIK at <500 uM by SPR analysis
Method in brief: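 Biotinylated NIK used as the SPR surface. Each fragment was run at five concentrations, and the responses were fitted to a binding curve to estimate affinity. A 500 µM affinity cut-off was applied.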
Target sequence in this assay (Q99558 whole entry, looked up, the tested form may be a part): as the sequence (Q99558 whole entry, the tested form may be a part) above

| Kd [1] [µM] | Kd [2] [µM] | Compound | also measured |
| --- | --- | --- | --- |
| 40.4 | 290 | OC1(C2CC2)CCOc2cc(Cl)ccc21 (stereo not given) | – |
| 572 | 369 | OC1(c2ccccc2)CCOc2cc(Cl)ccc21 (stereo not given) | – |
| 130 | 214 | OC1CCOc2cc(Cl)ccc21 (stereo not given) | solubility [3]: ≥ 5 mM; Activity [4]: Not Active; Activity [5]: Not Active; Activity [6]: > 50%; Activity [7]: > 50%; Activity [8]: Active |
| > 1000 | > 1000 | CC1(O)CCOc2cc(Cl)ccc21 (stereo not given) | – |
| 206 | 583 | CCC1(O)CCOc2cc(Cl)ccc21 (stereo not given) | – |

Continued, compound first:

| Compound | Kd [1] [µM] | Kd [2] [µM] | also measured |
| --- | --- | --- | --- |
| Cc1ccc2c(c1)OCCC2O (stereo not given) | > 1000 | > 1000 | – |
| COc1cc(Cl)cc(C)c1C(C)(O)C1CC1 (stereo not given) | 150 | 143 | – |
| Cc1cc(Cl)cc2c1C(O)(c1ccccc1)CCO2 (stereo not given) | 367 | 717 | – |
| Cc1ccc2c(c1)C(O)CCO2 (stereo not given) | > 1000 | > 1000 | – |
| COC1CCOc2cc(Cl)ccc21 (stereo not given) | > 1000 | > 1000 | – |
| Cc1cccc2c1C(O)CCO2 (stereo not given) | 134 | 131 | – |
| Cc1cccc2c1OCCC2O (stereo not given) | > 1000 | > 1000 | – |
